This is an account of results in ChEMBL document CHEMBL3779787, “Amorfrutin C Induces Apoptosis and Inhibits Proliferation in Colon Cancer Cells through Targeting Mitochondria” (J Nat Prod, 2016).

Molecules are shown by their SMILES. Calls of active or inactive are those of the source. The rule behind the calls is not given here.

Assay [1] in a line: Antiproliferative activity against human PC3 cells assessed as cellular DNA content after 72 hrs by CyQUANT NF fluorescence assay relative to control. Format: functional, PC-3. A digest of the protocol:
(§1)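 Cells seeded at 750 (HT-29), 250 (PC-3) or 900 (T84, MCF7) cells/well, treated next day with concentration series for 72 h (HT-29, PC-3) or 96 h (T84, MCF7). Relative cell number from cellular DNA content by fluorescent DNA-binding dye. Variable-slope fit; efficiency = maximal inhibition (100% − Bottom) vs untreated; IC50 relative to the compound's own maximal efficiency.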

The test system of assay [2] is HT-29. Put plainly: Increase in extracellular acidification rate in human HT-29 cells at 10 uM measured for 20 to 150 mins by time-resolved fluorescence assay. Format: functional. A digest of the protocol: (§2)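 HT-29 seeded 80 000 cells/well, held overnight at 37 °C without CO2. Low-buffering medium (1 mM PBS pH 7.4, 20 mM glucose, salts) with pH-sensitive lifetime probe, unsealed wells. Time-resolved fluorescence at 37 °C for 200 min, lifetime converted to pH. Acidification rate (H+ change/min) taken over 20–150 min; means ± SEM, n = 8.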

Assay [3] deals with HT-29. Put plainly: Induction of ROS generation in human HT-29 cells at 30 uM by CM-H2DCFDA staining-based fluorescence assay. Format: functional, cell-based. A digest of the protocol: (§3)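 HT-29 (15 000 cells/well) loaded with 50 μM CM-H2DCFDA in PBS for 30 min at 37 °C, washed, then 60 min in phenol red-free DMEM/F-12. 30 μM compound added alone or with NAC 1 mM, GSH 2.5 mM, D3T 25 μM, α-tocopherol 50 μM or ascorbic acid 500 μM. Fluorescence 485/530 nm read kinetically at 37 °C for 22 h; area under curve; means ± SEM, n = 7.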

In assay [4] the test system is HT-29. Put plainly: Induction of apoptosis in human HT-29 cells at 30 uM after 24 hrs by annexin V-FLUOS/propidium iodide staining-based flow cytometry in presence of ascorbic acid. Type of assay: functional, cell-based. A digest of the protocol:
(§4)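 HT-29 cells co-incubated 24 h with 30 μM compound and antioxidant: glutathione 2.5 mM, α-tocopherol 50 μM, or ascorbic acid 500 μM. Phosphatidylserine externalization measured by annexin V-FLUOS/propidium iodide staining and flow cytometry. Means ± SEM, n = 3.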
(In general: In flow cytometry, cells or beads pass a laser one at a time.)

Assay [5] concerns HT-29. Nature of the assay: Antiproliferative activity against human HT-29 cells assessed as cellular DNA content after 72 hrs by CyQUANT NF fluorescence assay relative to control. Type of assay: functional. A digest of the protocol: as §1
The subject of assay [6] is HT-29. Put plainly: Antiproliferative activity against human HT-29 cells assessed as cellular DNA content after 72 hrs by CyQUANT NF fluorescence assay. Format: functional, cell-based. To be noted: HT-29, 72 h. A digest of the protocol:
as §1

For assay [7], the system named is HT-29. Put plainly: Downregulation of CDK4 expression in human HT-29 cells at 10 uM after 48 hrs by immunoblotting method. Format: functional, cell-based. A digest of the protocol:
(§5)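 HT-29 exposed to 10 μM for 48 h; whole-cell lysates immunoblotted for the indicated proteins (total and cleaved PARP for the apoptosis line).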

In assay [8] the test system is HT-29. Put plainly: Antiproliferative activity against human HT-29 cells assessed as cellular DNA content after 72 hrs by CyQUANT NF fluorescence assay in presence of cisplatin. Type of assay: functional, cell-based. A digest of the protocol: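 HT-29 exposed 72 h to concentration series of mixtures at ratios 7:0 through 0:7 with the partner drug. Relative cell number from DNA-content fluorescence. IC70 = concentration giving 70% inhibition of total cells (means ± SD, n = 4); isobolograms by Loewe additivity, CI(M) = IC70(Mx)/IC70(x) + IC70(My)/IC70(y).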

Assay [9] relates to HT-29. Put plainly: Induction of cell cycle arrest in human HT-29 cells assessed as accumulation at G0/G1 phase at 10 uM by flow cytometry (reference value: 66%). Format: functional.
Assay [10] concerns HT-29. Put plainly: Antiproliferative activity against human HT-29 cells assessed as cellular DNA content at 20 uM after 48 hrs by CyQUANT NF fluorescence assay in presence of ascorbic acid. Type of assay: functional, cell-based. In short, it runs like this: (§6)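 HT-29 given concentration series of test compound with or without antioxidant (NAC 1 mM, GSH 2.5 mM, D3T 25 μM, α-tocopherol 50 μM, ascorbic acid 500 μM) for 48 h. Relative cell number from DNA-binding fluorescent dye; means ± SD, n = 4.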

Assay [11] has as its system HT-29. Put plainly: Downregulation of cyclin A2 expression in human HT-29 cells at 10 uM after 48 hrs by immunoblotting method. Type of assay: functional, cell-based. In short, it runs like this: as §5
For assay [12], the system named is HT-29. Put plainly: Induction of apoptosis in human HT-29 cells at 30 uM after 24 hrs by annexin V-FLUOS/propidium iodide staining-based flow cytometry in presence of cyclosporine A. Type of assay: functional, cell-based. In short, it runs like this:
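For 24 h, HT-29 cells were exposed to 30 μM compound with or without cyclosporin A (2 μM). Apoptosis and necrosis were scored by annexin V-FLUOS/propidium iodide flow cytometry. Means ± SEM, n = 3.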

The test system of assay [13] is HT-29. Put plainly: Downregulation of CDK2 expression in human HT-29 cells at 10 uM after 48 hrs by immunoblotting method. Format: functional, cell-based. In short, it runs like this:
as §5
A general note: Immunoblotting shows a protein as a band on a membrane.

Assay [14] concerns HT-29. Nature of the assay: Antiproliferative activity against human HT-29 cells assessed as cellular DNA content at 20 uM after 48 hrs by CyQUANT NF fluorescence assay in presence of N-acetylcysteine. Type of assay: functional, cell-based. A digest of the protocol:
as §6

For assay [15], the system named is HT-29. Put plainly: Induction of apoptosis in human HT-29 cells assessed as DNA fragmentation by measuring cytoplasmic BrdU-labeled DNA at 30 uM by ELISA. Format: functional, cell-based. In short, it runs like this:
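Cytosolic DNA by ELISA after 4 h treatment. BrdU method: cells (13 000/well) prelabelled with 10 μM BrdU for 2 days at 37 °C, unincorporated BrdU removed before treatment. Oligonucleosome method: 20 000 cells/well, 1 day at 37 °C. Cell-free background subtracted, normalized to vehicle; means ± SEM, n = 4.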

Assay [16] has as its system HT-29. Nature of the assay: Induction of apoptosis in human HT-29 cells at 30 uM after 24 hrs by annexin V-FLUOS/propidium iodide staining-based flow cytometry in presence of glutathione. Format: functional, cell-based. A digest of the protocol: as §4
Assay [17] deals with HT-29. Nature of the assay: Increase in mitochondrial oxygen consumption in human HT-29 cells at 2 to 10 uM measured for 20 to 60 mins by time-resolved fluorescence assay. Format: functional, cell-based. In short, it runs like this: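 HT-29 at 80 000 cells/well in phenol red-free DMEM/F-12 with oxygen-sensitive lifetime probe, compound added, wells sealed with mineral oil. Time-resolved fluorescence at 37 °C, 90 s intervals for 150 min. Lifetime slope over 20–60 min expressed relative to untreated cells; means ± SEM, n = 8.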

Assay [18] concerns HT-29. Nature of the assay: Induction of ROS generation in human HT-29 cells at 30 uM by CM-H2DCFDA staining-based fluorescence assay in presence of N-acetylcysteine. Format: functional, cell-based. A digest of the protocol:
as §3

In assay [19] the test system is HT-29. Nature of the assay: Increase in extracellular acidification rate in human HT-29 cells at 2 uM measured for 20 to 150 mins by time-resolved fluorescence assay. Format: functional. In short, it runs like this: as §2
Assay [20] concerns HT-29. Nature of the assay: Induction of apoptosis in human HT-29 cells assessed as increase in caspase 9 activity at 30 uM after 2 hrs by luminescent assay relative to control. Format: functional. In short, it runs like this: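 HT-29 cells exposed to compound 2 h; effector/initiator caspase enzymatic activity measured by luminescent assays, normalized to control treatment; means ± SEM, n = 4.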

The test system of assay [21] is HT-29. Put plainly: Induction of apoptosis in human HT-29 cells assessed as permanent opening of mitochondrial permeability transition pore at 30 uM after 30 mins calcein/CoCl2 staining-based fluorescence assay. Format: functional, cell-based. A digest of the protocol:
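Trypsinized HT-29 (10^6 cells/mL) in HBSS/Ca with 10 nM calcein and 400 μM CoCl2. Pretreated 60 min at 37 °C with 2 μM cyclosporin A or vehicle, then test compound for 30 min at 37 °C. Washed; mitochondrial calcein fluorescence by flow cytometry; means ± SEM, n = 6.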

Regarding `COc1c(CC=C(C)C)c(O)c(C(=O)O)c(CCc2ccccc2)c1CC=C(C)C`, the Efficacy (in [1]; in the assay with HT-29 [5]) was 95% throughout. Besides, the Activity in the assay with HT-29 [2] is 2.9 ×10⁻⁹ /min; with HT-29 [9], 89%; in the assay on HT-29 [19], 1.5 ×10⁻⁹ /min. For the same molecule, the outcome with HT-29 [3], in the assay with HT-29 [4], with HT-29 [7], in the assay with HT-29 [8], with HT-29 [10] and in the assay on HT-29 [11] was Active. Further, the result in the assay with HT-29 [12], with HT-29 [13], in the assay with HT-29 [14], in the assay on HT-29 [15], with HT-29 [16] and in the assay on HT-29 [17] was Active. The result with HT-29 [21] was Active. Also, the IC50 (usually the concentration that gives 50% inhibition) in the assay on HT-29 [6] turned out to be 8.1 µM. Further, the result in the assay with HT-29 [18] was inactive. In the assay with HT-29 [20], the “fold change (FC)” value is given as 3.
